Reference: ChEMBL document CHEMBL4011643, “Triaryl Benzimidazoles as a New Class of Antibacterial Agents against Resistant Pathogenic Microorganisms” (J Med Chem, 2017)
In brackets after ≈: the same amount, converted by molar mass.

Key:
[1] = tested on: Staphylococcus aureus; experiment: Antibacterial activity against methicillin-resistant Staphylococcus aureus MRSA252 after 20 hrs by broth microdilution method; type: functional; conditions: MRSA252, 20 h
Summary of the method: (§1)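 Broth microdilution in Tryptic Soy Broth; growth read as OD600 after 20 h. MIC taken as the lowest drug concentration giving OD600 below 0.1. Run in triplicate.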

[2] = tested on: Klebsiella pneumoniae; experiment: Antibacterial activity against Klebsiella pneumoniae NCTC 13368 after 20 hrs in the presence of PMBN by broth microdilution method; type: functional; conditions: NCTC 13368, 20 h
Summary of the method: (§2)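 Broth microdilution in Tryptic Soy Broth, done in triplicate. Growth was read as OD600 after 20 h. MIC is the lowest drug concentration giving OD600 below 0.1.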

[3] = tested on: Klebsiella pneumoniae; experiment: Antibacterial activity against Klebsiella pneumoniae NCTC 13368 after 20 hrs in the presence of Pa-beta-N and magnesium ions by broth microdilution method; type: functional; conditions: NCTC 13368, 20 h; summary of the method: as §2
[4] = tested on: Pseudomonas aeruginosa; experiment: Antibacterial activity against Pseudomonas aeruginosa NCTC 13437 after 20 hrs in the presence of PMBN by broth microdilution method; type: functional; conditions: NCTC 13437, 20 h; summary of the method: as §2
[5] = tested on: Staphylococcus aureus; experiment: Antibacterial activity against methicillin-sensitive Staphylococcus aureus ATCC 9144 after 20 hrs by broth microdilution method; type: functional; conditions: ATCC 9144, 20 h; summary of the method: as §2
[6] = tested on: Acinetobacter baumannii; experiment: Antibacterial activity against Acinetobacter baumannii ATCC 17978 after 20 hrs by broth microdilution method; type: functional; conditions: ATCC 17978, 20 h; summary of the method: as §2
[7] = tested on: Acinetobacter baumannii; experiment: Antibacterial activity against Acinetobacter baumannii ATCC 17978 after 20 hrs in the presence of PMBN by broth microdilution method; type: functional; conditions: ATCC 17978, 20 h; summary of the method: as §2
[8] = tested on: Klebsiella pneumoniae; experiment: Antibacterial activity against Klebsiella pneumoniae M6 after 20 hrs in the presence of Pa-beta-N and magnesium ions by broth microdilution method; type: functional; conditions: M6, 20 h; summary of the method: as §2
[9] = tested on: Pseudomonas aeruginosa; experiment: Antibacterial activity against Pseudomonas aeruginosa PAO1 after 20 hrs in the presence of Pa-beta-N and magnesium ions by broth microdilution method; type: functional; conditions: PAO1, 20 h; summary of the method: as §2
[10] = tested on: Acinetobacter baumannii; experiment: Antibacterial activity against Acinetobacter baumannii AYE after 20 hrs by broth microdilution method; type: functional; summary of the method: as §2
[11] = tested on: Klebsiella pneumoniae; experiment: Antibacterial activity against Klebsiella pneumoniae NCTC 13368 after 20 hrs by broth microdilution method; type: functional; conditions: NCTC 13368, 20 h; summary of the method: as §2
[12] = tested on: Pseudomonas aeruginosa; experiment: Antibacterial activity against Pseudomonas aeruginosa PAO1 after 20 hrs in the presence of PMBN by broth microdilution method; type: functional; conditions: PAO1, 20 h; summary of the method: as §2
[13] = tested on: Pseudomonas aeruginosa; experiment: Antibacterial activity against Pseudomonas aeruginosa NCTC 13437 after 20 hrs by broth microdilution method; type: functional; conditions: NCTC 13437, 20 h; summary of the method: as §2
[14] = tested on: Acinetobacter baumannii; experiment: Antibacterial activity against Acinetobacter baumannii ATCC 17978 after 20 hrs in the presence of Pa-beta-N and magnesium ions by broth microdilution method; type: functional; conditions: ATCC 17978, 20 h; summary of the method: as §2
[15] = tested on: Klebsiella pneumoniae; experiment: Antibacterial activity against Klebsiella pneumoniae M6 after 20 hrs by broth microdilution method; type: functional; conditions: M6, 20 h; summary of the method: as §2
[16] = tested on: Enterococcus faecium; experiment: Antibacterial activity against vancomycin-resistant Enterococcus faecium NCTC 12204 after 20 hrs by broth microdilution method; type: functional; conditions: NCTC 12204, 20 h; summary of the method: as §1
[17] = tested on: Klebsiella pneumoniae; experiment: Antibacterial activity against Klebsiella pneumoniae M6 after 20 hrs in the presence of PMBN by broth microdilution method; type: functional; conditions: M6, 20 h; summary of the method: as §2
[18] = tested on: Acinetobacter baumannii; experiment: Antibacterial activity against Acinetobacter baumannii AYE after 20 hrs in the presence of Pa-beta-N and magnesium ions by broth microdilution method; type: functional; summary of the method: as §2
[19] = tested on: Staphylococcus aureus; experiment: Antibacterial activity against methicillin-resistant Staphylococcus aureus EMRSA-15 after 20 hrs by broth microdilution method; type: functional; conditions: EMRSA-15, 20 h; summary of the method: as §1
[20] = tested on: Pseudomonas aeruginosa; experiment: Antibacterial activity against Pseudomonas aeruginosa PAO1 after 20 hrs by broth microdilution method; type: functional; conditions: PAO1, 20 h; summary of the method: as §2
[21] = tested on: Acinetobacter baumannii; experiment: Antibacterial activity against Acinetobacter baumannii AYE after 20 hrs in the presence of PMBN by broth microdilution method; type: functional; summary of the method: as §2
[22] = tested on: Pseudomonas aeruginosa; experiment: Antibacterial activity against Pseudomonas aeruginosa NCTC 13437 after 20 hrs in the presence of Pa-beta-N and magnesium ions by broth microdilution method; type: functional; conditions: NCTC 13437, 20 h; summary of the method: as §2
[23] = tested on: Enterococcus faecalis; experiment: Antibacterial activity against vancomycin-resistant Enterococcus faecalis NCTC 12201 after 20 hrs by broth microdilution method; type: functional; conditions: NCTC 12201, 20 h; summary of the method: as §1
[24] = Cytotoxicity against human HeLa cells assessed as cell viability at 25 uM after 24 hrs by MTT assay; type: cell-based; conditions: read-out: Activity
Summary of the method: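 HeLa cells, 10000 per well, were grown at 37 °C in 5% CO2 and allowed to settle for 24 h. Compound was then added in triplicate for 24 h of continuous exposure. Viability was read by MTT colorimetry, with absorbance at 570 nm.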

[25] = tested on: Enterococcus faecalis; experiment: Antibacterial activity against vancomycin-sensitive Enterococcus faecalis NCTC 775 after 20 hrs by broth microdilution method; type: functional; conditions: NCTC 775, 20 h; summary of the method: as §2

## Cc1nc2ccc(C(=O)Nc3cccc(-c4ccc(-n5c(C)nc6cc(C(=O)NCCCN7CCN(C)CC7)ccc65)nc4)c3)cc2[nH]1
[1]
  MIC: > 32 mg/L
[2]
  MIC: > 32 mg/L
[3]
  MIC: > 32 mg/L
[4]
  MIC: > 32 mg/L
[5]
  MIC: 16 mg/L (≈ 24.9 µM)
[6]
  MIC: > 32 mg/L
[7]
  MIC: > 32 mg/L
[8]
  MIC: > 32 mg/L
[9]
  MIC: > 32 mg/L
[10]
  MIC: > 32 mg/L
[11]
  MIC: > 32 mg/L
[12]
  MIC: > 32 mg/L
[13]
  MIC: > 32 mg/L
[14]
  MIC: > 32 mg/L
[15]
  MIC: > 32 mg/L
[16]
  MIC: > 128 mg/L
[17]
  MIC: > 32 mg/L
[18]
  MIC: > 32 mg/L
[19]
  MIC: > 128 mg/L
[20]
  MIC: > 32 mg/L
[21]
  MIC: > 32 mg/L
[22]
  MIC: > 32 mg/L
[23]
  MIC: 64 mg/L (≈ 99.7 µM)
[24]
  viability at 24 h, 25 µM: > 98%
[25]
  MIC: > 128 mg/L
